Bioassay records from PubChem BioAssay.
Only some compounds are listed: those with a hit (about 2.6% of all), similar ones and a draw of the others.
IMP-1 inhibitor: IMP-1 metallo-beta-lactamase inhibitors, primary screen, biochemical, epi-absorbance readout, Pseudomonas aeruginosa enzyme. inhibition, % at 5.6 µM. metallo-beta-lactamase IMP-1 (Pseudomonas aeruginosa). purified IMP-1, nitrocefin hydrolysis, epi-absorbance fluorescence. hit rate 0.45% among 290,000;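 active = inhibition above the mean plus 3 SD of all compounds in the same screening run, cut at about 4.5% in these data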;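 also: 0% = IMP-1 with DMSO and 100% = DMSO wells lacking enzyme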
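system = purified recombinant IMP-1 beta-lactamase | amount = 0.2 nM IMP-1, as dispensed | medium = HEPES buffer pH 7.1 with ZnSO4 and Brij 35 | times = 25 °C, 15 min preincubation, 25 min reaction | detection = plate fluorescence quenching by hydrolysis product, ex 480/em 530 nm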
ASAP1 GAP inh: inhibitors of human ASAP1 ArfGAP activity, primary screen, biochemical, fluorescence polarization. Arf-GAP with SH3 domain, ANK repeat and PH domain-containing protein 1 (Homo sapiens), …. ASAP1-stimulated ARF1 GTP hydrolysis, GDP FP detection. inhibition, % at 16.5 µM. hit rate 0.19% among 360,000. AID 624377, 2012; in the data active = inhibition above about 25%;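 also: 0% = vehicle with enzyme and substrate and 100% = no enzyme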
Target sequence (Q9ULH1 325-724 limits assumed): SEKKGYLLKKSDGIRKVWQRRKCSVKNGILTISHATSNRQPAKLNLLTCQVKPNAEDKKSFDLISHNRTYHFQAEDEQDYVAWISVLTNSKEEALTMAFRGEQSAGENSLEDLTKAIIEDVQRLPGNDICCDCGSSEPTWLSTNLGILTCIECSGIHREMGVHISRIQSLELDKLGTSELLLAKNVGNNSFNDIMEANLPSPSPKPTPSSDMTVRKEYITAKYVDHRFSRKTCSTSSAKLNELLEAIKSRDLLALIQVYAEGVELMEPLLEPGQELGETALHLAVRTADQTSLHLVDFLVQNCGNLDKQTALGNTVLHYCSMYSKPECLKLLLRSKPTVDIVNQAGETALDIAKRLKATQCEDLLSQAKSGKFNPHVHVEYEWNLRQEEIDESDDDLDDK
PHOSPHO1 inh: PubChem AID 1565; recombinant PHOSPHO1, absorbance phosphatase assay; inhibition, % at 13.3 µM; hit rate 1.1% among 290,000; in the data active = inhibition above about 60%
ARFGAP1 inhibitor: inhibitors of rat ARFGAP1 GAP activity, primary screen, biochemical, fluorescence polarization, GDP tracer; ADP-ribosylation factor GTPase-activating protein 1 (Rattus norvegicus), Q62848; Arfgap1-stimulated ARF1 GTP hydrolysis, GDP FP detection; inhibition, % at 16.5 µM; hit rate 0.26% among 360,000;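 active = inhibition above a per-plate limit, mean inhibition of low control wells plus 3 SD, cut at about 25% in these data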;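 also: 0% = DMSO wells with enzyme and 100% = wells lacking Arfgap1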
Target sequence (Q62848 1-136 limits assumed): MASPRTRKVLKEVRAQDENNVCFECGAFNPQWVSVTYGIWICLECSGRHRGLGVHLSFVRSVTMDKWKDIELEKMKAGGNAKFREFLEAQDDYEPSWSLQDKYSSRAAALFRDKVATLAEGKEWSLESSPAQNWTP
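Material – truncated rat Arfgap1 GAP domain · Buffer or medium – HEPES-based buffer, pH 7.5 · Reagent – human ARF1(Δ1-17)-GTP substrate · Dosing – 16.5 µM single point, 1.26% DMSO · Schedule – GTP hydrolysis reaction 2 h at 25 °C · Technique – GDP detection by fluorescence polarization · Benchmarks – No-Arfgap1 wells (100%) versus DMSO full-reaction wells (0%) · Repeats – single replicate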
VIM-2 inh: VIM-2 metallo-beta-lactamase inhibitors, primary screen, biochemical, epi-absorbance readout, Pseudomonas aeruginosa enzyme | hit rate 0.89% among 290,000 | inhibition, % at 5.6 µM | purified VIM-2, nitrocefin hydrolysis, epi-absorbance fluorescence;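 active = inhibition above the mean of all tested compounds plus 3 SD, cutoff set per screening run, cut at about 7.5% in these data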;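 also: red hydrolysis product quenches plate fluorescence so inhibitors raise well fluorescence; 0% = enzyme with DMSO and 100% = DMSO without enzyme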
Calb FLC: C. albicans growth inhibition with fluconazole, primary screen, CaCi-2 strain, Alamar Blue fluorescence; hit rate 0.57% among 300,000; growth inhibition, % (no concentration beside the values); C. albicans CaCi-2 + fluconazole, 48 h; AID 1979, 2009;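 active = growth inhibition above about 58% in most replicates, limit read from the data, passing the limit was not always enough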;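 also: all wells also contain fluconazole at 8 µg/ml as a sub-toxic cotreatment; 0% = median of DMSO wells and 100% = median of geldanamycin control wells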
* hit, by the source's call; . = no result given.

SMILES | IMP-1 inhibitor | ASAP1 GAP inh | PHOSPHO1 inh | ARFGAP1 inhibitor | VIM-2 inh | Calb FLC
O=C(CSc1nnc(-c2ccco2)n1Cc1ccccc1)OC1CCCCC1 | -1 | 9 | 38 | -2 | -2 | 97*
Cn1c(/N=C(\N)c2ccccc2)nc2ccccc21 | . | 1 | . | 20 | . | .
O=C(O)c1ccccc1OCc1ccccc1Br | 1 | -3 | -45 | 8 | 9.1* | 26
Cc1cc(Br)cn2c(CC(C)(C)C)c(C3CCCCC3)nc12 | . | -8 | . | -1 | . | .
CCn1c(SCC(=O)N(Cc2ccccc2)C2CCS(=O)(=O)C2)nc2ccccc2c1=O (configuration not stated) | -3 | 2 | 63* | -2 | -2 | 19
O=C(NN1C(=O)/C(=C/c2ccc(O)c([N+](=O)[O-])c2)SC1=S)c1ccccc1Cl | 6.0* | -2 | -17 | 4 | -1 | 2
CC(=O)N(Cc1cccnc1)c1cccc(-c2nc3ccccc3s2)c1 | -2 | 15 | 66* | 3 | -1 | 19
CCOC(=O)c1cc(S(=O)(=O)NC2CCC(C)CC2)cn1C (configuration not stated) | -4 | -4 | 64* | -3 | -2 | 2
O=C(NCc1ccccc1)[C@H]1CCCN1 | . | -3 | . | 4 | . | .
OC(CSc1nnnn1-c1ccccc1)Cn1c2ccccc2c2ccccc21 (configuration not stated) | . | 9 | . | 10 | . | .
COC(=O)CSc1nnc2cc(C)c3ccccc3n12 | 2 | 1 | 10 | 8 | 10* | -2
COC(=O)[C@]12C[C@H](CC(=O)NCc3cccc(C(F)(F)F)c3)C(=O)N(Cc3ccccc3)C1=C[C@H](C(C)C)O[C@@H]2C1CC1 | . | -3 | . | 2 | . | .
COc1ccc(-c2c(-c3ccccc3OC)sc3ccccc23)cc1F | . | -7 | . | -15 | . | .
CC1(C)Cc2c(sc3ncn4c(=S)[nH]nc4c23)CO1 | -2 | -6 | 68* | -4 | -6 | 6
COC(=O)c1[nH]c2ccccc2c1NC(=O)CN1CCN(c2cccc(OC)c2)C(C)C1 (configuration not stated) | 5.8* | 6 | -27 | -2 | -2 | 5
Oc1c(C=Nc2ccccc2)sc2ccccc12 | -2 | -7 | 10 | 0 | 1 | 16
COc1cc(/C=N/N=C2/NC(=O)C(c3ccccc3)S2)ccc1O (configuration not stated) | -4 | -7 | 67* | -4 | -5 | 17
O=C(O)C1C2C=CC(C2)C1C(=O)NCc1ccccc1F (configuration not stated) | -1 | -5 | . | -11 | -3 | -1
CCCc1nn(C)c2c(=O)[nH]c(-c3cc(S(=O)(=O)N(CCO)CCO)ccc3OCC)nc12 | 0 | 19 | 63* | -10 | 0 | -6
S=c1[nH]ncn1/N=C/c1ccccc1 | -5 | -3 | 89* | -8 | -1 | -25
COc1ccccc1CCn1cnc(-c2ccccc2)c1CC(C)C | . | -14 | . | 4 | . | .
COc1ccc(-n2c(-c3ccco3)n[nH]c2=S)cc1 | -4 | -2 | 99* | -1 | 2 | 1
Cc1ccc(NC(=O)c2sc3ncn(CC(=O)N4CCN(c5ccccn5)CC4)c(=O)c3c2C)cc1F | -2 | 3 | 38 | -6 | -1 | 6
CC1=C(C(N)=O)C(c2ccc(C)o2)C(C(N)=O)=C(C)N1 | 0 | 7 | 7 | -4 | 0 | 71*
CCCCS(=O)(=O)N1CCCc2nc(CC)c(CC)cc21 | . | 4 | . | 0 | . | .
SMILES | IMP-1 inhibitor | ASAP1 GAP inh | PHOSPHO1 inh | ARFGAP1 inhibitor | VIM-2 inh | Calb FLC
Cc1ccc2oc(=O)c3cc(C(=O)NCCCN4CCCC(C)C4)sc3c2c1 (configuration not stated) | -3 | 8 | 12 | 16 | 11* | 4
CC(=O)C1=C(C)N(Cc2ccc(Br)cc2)C(=S)NC1c1cccc(Br)c1 (configuration not stated) | . | 2 | . | 0 | . | .
CCc1ccc(OCc2cccc(C(=O)N/N=C\c3cnn(C)c3C)c2)cc1 | 6.4* | 2 | . | -3 | -2 | -8
CC1CCCC(NC(=O)COC(=O)Cc2cn3ccsc3n2)C1C (configuration not stated) | -3 | -3 | 96* | -1 | -1 | .
COc1cccc(C(=O)NNC(=O)c2ccccc2)c1 | -4 | -1 | 34 | -4 | -2 | 3
CC(=O)N(/N=C1\Sc2ccccc2C1=O)c1ccc(C)cc1C | -1 | 1 | 94* | -2 | -1 | -4
Clc1cccc(C2Nc3cccc4cccc(c34)N2)c1 | 2 | -2 | 30 | -2 | 4 | 12
Cc1ccccc1S(=O)(=O)NC(=O)C1(C)CCN1C(=O)CCc1ccc(Cl)cc1Cl (configuration not stated) | . | 5 | . | -8 | . | .
CCn1c(=N)c(C(N)=O)cc2c(=O)n3cccc(C)c3nc21 | -2 | . | . | . | 7.9* | .
CCOC(=O)[C@]12CCC=C1N(Cc1ccc3c(c1)OCO3)C(=O)[C@H](CC(=O)N1CCOCC1)C2 | . | -4 | . | -3 | . | .
Cc1nc2cc(Cl)ccc2n1CCO | -4 | -4 | 33 | -9 | -3 | 2
CCN(CC)c1cc(C)c(C#N)c2nc3ccccc3n12 | -4 | 3 | 33 | 5 | -3 | -18
FC(F)(F)c1cc(Cl)c2nnc(-c3ccccn3)n2c1 | -4 | 1 | 36 | -3 | 8.1* | 19
Cc1ccn2c(=O)nc(SCC(=O)N3CCCCCC3)nc2c1 | . | 4 | . | -7 | . | 8
COc1ccc(CCC(=O)N2c3ccccc3N=C(c3ccc4c(c3)OCO4)C2C(=O)NCc2ccccc2)cc1 (configuration not stated) | . | 7 | . | 5 | . | .
CCOC(=O)C1CCN(C(c2cc3c(C)ccc(C)c3[nH]c2=O)c2nnnn2C2CCCCC2)CC1 (configuration not stated) | 1 | 10 | 74* | -2 | -2 | 24
COc1ccc(CN2C(=O)C(CC(=O)NCc3cccc4ccccc34)CC(C(=O)N(C(C)C)C(C)C)=C2C)cc1 (configuration not stated) | . | -9 | . | 19 | . | .
